Shown are actives, neighbours in structure and some others; about 1.5% of the full set was active somewhere.
S100A4 MyoIIA: inhibitors of S100A4-myosin IIA peptide binding, primary screen, biochemical, fluorescence polarization, TAMRA-MyoIIA peptide; Protein S100-A4 (Homo sapiens), P26447; inhibition, % at 10.7 µM; 0.14% of 360,000 active;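 active means mean inhibition of at least 70% across replicates, with every replicate also reaching that level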
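Material: S100A4 monomer (human). Medium: Calcium-containing HEPES buffer, pH 7.2. Probe or stimulus: labelled myosin peptide probe, 5 nM. Compound dosing: one concentration per compound. Timing: polarization read 5 min after assay mix addition, stable 5–60 min. Benchmarks: DMSO as neutral control, TFP as positive control.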
PDI inh: inhibitors of human PDI, primary screen, biochemical, turbidity, single point, plate reader | 0.052% of 350,000 active | PDI insulin aggregation turbidity, A650, 90 min | inhibition, % at 10 µM;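 active means mean inhibition across replicates of 30% or more, whatever share of single replicates reach that level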
INS-1E GSIS act: GLuc luminescence reporter in INS-1E cells, primary screen for activators of glucose-dependent secretion of insulin | 0.61% of 370,000 active | activation, % at 16.6 µM | INS-1E GLuc reporter insulin secretion, 2-3 h;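 active means lowest replicate activation of at least 40%, so every replicate reaches that level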;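 further: 0% = median of neutral control wells and 100% = median of IBMX positive control wells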
ERp5 inh: inhibitors of ERp5-driven insulin aggregation, primary screen, biochemical, turbidity, absorbance 650 nm, single point | Protein disulfide-isomerase A6 (Homo sapiens), Q15084 | 90 min | inhibition, % at 9.99 µM | 0.05% of 350,000 active | AID 651711, 2012;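 active means mean replicate inhibition above about 25%, with every replicate also reaching it, limit read from the data, passing the limit was not always enough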
Target sequence (Q15084 whole entry, looked up): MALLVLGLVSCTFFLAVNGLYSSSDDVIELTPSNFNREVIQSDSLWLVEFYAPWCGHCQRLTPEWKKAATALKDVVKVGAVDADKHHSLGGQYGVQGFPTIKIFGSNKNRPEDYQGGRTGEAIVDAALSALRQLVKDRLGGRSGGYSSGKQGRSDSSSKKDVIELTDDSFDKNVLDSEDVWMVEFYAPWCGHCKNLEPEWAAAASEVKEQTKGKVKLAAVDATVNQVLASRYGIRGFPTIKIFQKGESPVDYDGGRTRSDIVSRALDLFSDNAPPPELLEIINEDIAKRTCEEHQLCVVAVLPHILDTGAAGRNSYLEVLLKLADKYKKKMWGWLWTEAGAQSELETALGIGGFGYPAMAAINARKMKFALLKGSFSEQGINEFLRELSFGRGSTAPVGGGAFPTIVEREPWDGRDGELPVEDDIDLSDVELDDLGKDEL
SIRT5 block: SIRT5 desuccinylase inhibitors, primary screen, biochemical, fluorescence imaging, single point, set 5; NAD-dependent protein deacylase sirtuin-5, mitochondrial (Homo sapiens), Q9NXA8; Purified SirT5, succinyl-peptide AMC, trypsin-coupled fluorescence; inhibition, % at 15 µM; 1.1% of 330,000 active; in the data active means inhibition above about 15%
Starred values were filed as active, the others as inactive; . = not tested or not shown.

SMILES | S100A4 MyoIIA | PDI inh | INS-1E GSIS act | ERp5 inh | SIRT5 block
O=C(c1ccccc1)N1CCCCC1 | 2 | . | 9 | 1 | -1
O=C(N/N=C/c1ccccn1)c1cc(-c2ccc(Br)s2)[nH]n1 | 0 | 11 | 6 | 4 | 18*
O=C(Nc1ccc(C(F)(F)F)cc1)N[C@@H]1CC[C@H](CCn2cc(C3(O)CCCC3)nn2)O[C@@H]1CO | 20 | . | -7 | 0 | 18*
COc1ccc(S(=O)(=O)N(C)C[C@@H]2Oc3ccc(NS(=O)(=O)c4ccccc4)cc3C(=O)N([C@@H](C)CO)C[C@@H]2C)cc1 | . | . | -3 | . | .
COc1ccc(CN(C)C[C@H]2OCCCC[C@@H](C)Oc3ccc(NC(=O)NC4CCCCC4)cc3C(=O)N([C@H](C)CO)C[C@H]2C)cc1 | 7 | . | -16 | -5 | 19*
CC(C)Cn1c(O)c(/C=C2\C=NN=C2c2ccccc2)sc1=S | . | 1 | 83* | . | .
O=C(CNC(=O)c1ccco1)N/N=C/c1ccc(C(=O)O)cc1 | 0 | 0 | 48* | -9 | 7
COc1ccc(C2/C=C\CN(CC3CC3)CC(=O)N2Cc2ccc(F)cc2)cc1 (stereo not drawn) | -3 | 1 | -10 | 2 | 3
CCCC(=O)Nc1ccc2c(c1)OC[C@@H](C)N(C(=O)c1cnccn1)C[C@@H](C)[C@H](OC)CN(C)C2=O | 142* | . | 0 | -6 | -4
O=C(O)[C@H]1[C@H](CO)[C@H]2Cn3c(ccc(/C=C/c4ccccc4)c3=O)[C@H]2N1C(=O)C1CCCC1 | -5 | . | 3 | -2 | -103
c1ccc(C[C@H]2CNCCN2CCCCC2CCCCC2)cc1 | -13 | 6 | 57* | -4 | .
Nc1nc(N)nc(-c2ccc(Cl)cc2)n1 | . | -3 | 47* | . | .
N#Cc1ccccc1COC(=O)CCCC1=NS(=O)(=O)c2ccccc2N1 | -4 | 1 | -6 | 0 | 32*
Cc1noc(C)c1S(=O)(=O)N(C)C[C@H]1Oc2ccc(NC(=O)Cc3ccccc3)cc2CC(=O)N([C@H](C)CO)C[C@H]1C | . | . | 18 | . | .
O=C(Nc1ccc(F)cc1)N1CCCCN2[C@H](C1)[C@H](c1ccc(-c3ccccc3F)cc1)[C@@H]2CO | -8 | . | . | -7 | 18*
COC(=O)c1ccc2c(c1)NC(=O)C(N(CC(C)C)CC(C)C)S2 (stereo not drawn) | -7 | 3 | 46* | 1 | -3
C=CCNc1nc(Cl)nc(Nc2ccc(OC)cc2)n1 | . | 2 | 65* | . | .
C[C@@H](NC(=O)C[C@H]1CC[C@@H](NC(=O)CN2CCOCC2)[C@@H](CO)O1)c1ccccc1 | 5 | . | 1 | 7 | 17*
O=C(O)c1cccc2cc(-c3ccccc3)oc(=O)c12 | 2 | 8 | 7 | 0 | -7
Cc1noc(C)c1S(=O)(=O)N(C)C[C@@H]1Oc2ccc(NS(=O)(=O)c3cn(C)cn3)cc2CC(=O)N([C@@H](C)CO)C[C@H]1C | -3 | . | 3 | -2 | 0
COCC(=O)N(C)C[C@H]1Oc2ncc(-c3ccc(C)cc3)cc2C(=O)N([C@H](C)CO)C[C@@H]1C | 1 | . | 0 | -3 | -2
O=C(Nc1nccs1)c1cccc2ccccc12 | 2 | 2 | . | 3 | 18*
C/C=C/Cn1c(Br)nc2c1c(=O)[nH]c(=O)n2C | 0 | 5 | 65* | 0 | -2
COc1ccc(S(=O)(=O)NCCc2cn3cccc(C)c3n2)cc1OC | -2 | . | 4 | -11 | -2

Bioassay records deposited in PubChem by Broad Institute.
